According to ChEMBL document CHEMBL4368909, “Identification of Dihydrofuro[3,4- d]pyrimidine Derivatives as Novel HIV-1 Non-Nucleoside Reverse Transcriptase Inhibitors with Promising Antiviral Activities and Desirable Physicochemical Properties” (J Med Chem, 2019):
In brackets after ≈: the same amount, converted by molar mass.

Experiments:
[1] = Aqueous solubility of the compound at pH at 7.4 by HPLC analysis; format: physicochemical; settings: buffer, pH 7.4
How it was run: (§1)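 Aqueous solubility read by HPLC in buffer at pH 2.0, 7.0 or 7.4.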

[2] = test system: Human immunodeficiency virus 1; assay: Antiviral activity against HIV1 NL4-3 infected in human TZM-bl cells after 2 days by luciferase-bright glo assay; format: functional, organism-based; settings: Human immunodeficiency virus 1, NL4-3, TZM-bl, 48 h
[3] = Aqueous solubility of the compound in FASSIF by HPLC analysis; format: physicochemical; settings: simulated gi fluid
How it was run: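 Solubility read by HPLC in fasted state simulated intestinal fluid (FaSSIF).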

[4] = Aqueous solubility of the compound at pH at 7 by HPLC analysis; format: physicochemical; settings: buffer, pH 7; how it was run: as §1
[5] = Selectivity ratio of CC50 for human TZM-bl cells to EC50 for HIV1 NL4-3 infected in human TZM-bl cells; format: toxicity, cell-based; settings: read-out: Ratio CC50/EC50
How it was run: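 The selectivity index is CC50/EC50 in TZM-bl cells against NL4-3. […] The highest concentration tested was 125 ng/mL.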

[6] = test system: TZM; assay: Cytotoxicity against human TZM-bl cells after 4 days by XTT assay; format: cell-based; settings: 96 h
[7] = Aqueous solubility of the compound at pH at 2 by HPLC analysis; format: physicochemical; settings: buffer, pH 2; how it was run: as §1
[8] = target: Human immunodeficiency virus type 1 reverse transcriptase (Human immunodeficiency virus 1, UniProt Q72547); assay: Inhibition of recombinant HIV1 reverse transcriptase using (DIG)-dUTP and biotin-labeled dNTPs as substrate after 1 hr by ELISA
[9] = Selectivity ratio of CC50 for human MT4 cells to EC50 for HIV1 RES056 infected in human MT4 cells; format: toxicity, cell-based; settings: read-out: Ratio CC50/EC50
[10] = Selectivity ratio of CC50 for human MT4 cells to EC50 for HIV1 harboring reverse transcriptase Y188L mutant infected in human MT4 cells; format: toxicity, cell-based; settings: read-out: Ratio CC50/EC50
[11] = test system: Human immunodeficiency virus 1; assay: Resistance factor, ratio of EC50 for HIV1 harboring reverse transcriptase K103N mutant to EC50 for wild type HIV1; format: functional
How it was run: (§2)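 The resistance factor is the EC50 against the mutant strain divided by the EC50 against wild-type HIV-1. Both were measured in MT-4 cells by MTT read-out of protection from virus-induced cytopathicity.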

[12] = test system: Human immunodeficiency virus 1; assay: Antiviral activity against HIV1 harboring reverse transcriptase E138K mutant infected in human MT4 cells assessed as reduction in virus-induced cytopathic effect after 5 days by MTT assay; format: functional, organism-based; settings: Human immunodeficiency virus 1, MT4, 120 h
[13] = test system: Human immunodeficiency virus 1; assay: Antiviral activity against HIV1 harboring reverse transcriptase F227L/V106A double mutant infected in human MT4 cells assessed as reduction in virus-induced cytopathic effect after 5 days by MTT assay; format: functional, organism-based; settings: Human immunodeficiency virus 1, MT4, 120 h
[14] = test system: Human immunodeficiency virus 1; assay: Antiviral activity against HIV1 harboring reverse transcriptase Y181C mutant infected in human MT4 cells assessed as reduction in virus-induced cytopathic effect after 5 days by MTT assay; format: functional, organism-based; settings: Human immunodeficiency virus 1, MT4, 120 h
[15] = test system: Human immunodeficiency virus 1; assay: Resistance factor, ratio of EC50 for HIV1 harboring reverse transcriptase F227L/V106A double mutant to EC50 for wild type HIV1; format: functional; how it was run: as §2
[16] = Selectivity ratio of CC50 for human MT4 cells to EC50 for HIV1 harboring reverse transcriptase F227L/V106A double mutant infected in human MT4 cells; format: toxicity, cell-based; settings: read-out: Ratio CC50/EC50
[17] = test system: MT4; assay: Cytotoxicity against human MT4 cells after 5 days by MTT assay; format: cell-based; settings: mt4, 120 h
[18] = test system: Human immunodeficiency virus 1; assay: Antiviral activity against wild type HIV1 3B infected in human MT4 cells assessed as reduction in virus-induced cytopathic effect after 5 days by MTT assay; format: functional, organism-based; settings: Human immunodeficiency virus 1, 3B, MT4, 120 h
[19] = test system: Human immunodeficiency virus 1; assay: Resistance factor, ratio of EC50 for HIV1 harboring reverse transcriptase E138K mutant to EC50 for wild type HIV1; format: functional; how it was run: as §2
[20] = Selectivity ratio of CC50 for human MT4 cells to EC50 for HIV1 harboring reverse transcriptase Y181C mutant infected in human MT4 cells; format: toxicity, cell-based; settings: read-out: Ratio CC50/EC50
[21] = test system: Human immunodeficiency virus 2; assay: Antiviral activity against HIV2 ROD infected in human MT4 cells assessed as reduction in virus-induced cytopathic effect after 5 days by MTT assay; settings: Human immunodeficiency virus 2, ISOLATE ROD, MT4, 120 h
[22] = Selectivity ratio of CC50 for human MT4 cells to EC50 for HIV1 harboring reverse transcriptase K103N mutant infected in human MT4 cells; format: toxicity, cell-based; settings: read-out: Ratio CC50/EC50
[23] = test system: Human immunodeficiency virus 1; assay: Antiviral activity against HIV1 RES056 infected in human MT4 cells assessed as reduction in virus-induced cytopathic effect after 5 days by MTT assay; format: functional, organism-based; settings: Human immunodeficiency virus 1, RES056, MT4, 120 h
[24] = test system: Human immunodeficiency virus 1; assay: Resistance factor, ratio of EC50 for HIV1 harboring reverse transcriptase Y181C mutant to EC50 for wild type HIV1; format: functional; how it was run: as §2
[25] = test system: Human immunodeficiency virus 1; assay: Antiviral activity against HIV1 harboring reverse transcriptase L100I mutant infected in human MT4 cells assessed as reduction in virus-induced cytopathic effect after 5 days by MTT assay; format: functional, organism-based; settings: Human immunodeficiency virus 1, MT4, 120 h
[26] = Selectivity ratio of CC50 for human MT4 cells to EC50 for HIV1 harboring reverse transcriptase E138K mutant infected in human MT4 cells; format: toxicity, cell-based; settings: read-out: Ratio CC50/EC50
[27] = test system: Human immunodeficiency virus 1; assay: Antiviral activity against HIV1 harboring reverse transcriptase Y188L mutant infected in human MT4 cells assessed as reduction in virus-induced cytopathic effect after 5 days by MTT assay; format: functional, organism-based; settings: Human immunodeficiency virus 1, MT4, 120 h
[28] = Selectivity ratio of CC50 for human MT4 cells to EC50 for HIV1 3B infected in human MT4 cells; format: toxicity, cell-based; settings: read-out: Ratio CC50/EC50
[29] = test system: Human immunodeficiency virus 1; assay: Resistance factor, ratio of EC50 for HIV1 harboring reverse transcriptase Y188L mutant to EC50 for wild type HIV1; format: functional; how it was run: as §2
[30] = test system: Human immunodeficiency virus 1; assay: Resistance factor, ratio of EC50 for HIV1 harboring reverse transcriptase L100I mutant to EC50 for wild type HIV1; format: functional; how it was run: as §2
[31] = Selectivity ratio of CC50 for human MT4 cells to EC50 for HIV1 harboring reverse transcriptase L100I mutant infected in human MT4 cells; format: toxicity, cell-based; settings: read-out: Ratio CC50/EC50
[32] = test system: Human immunodeficiency virus 1; assay: Antiviral activity against HIV1 harboring reverse transcriptase K103N mutant infected in human MT4 cells assessed as reduction in virus-induced cytopathic effect after 5 days by MTT assay; format: functional, organism-based; settings: Human immunodeficiency virus 1, MT4, 120 h

Compound | solubility [3] [µg/mL] | solubility [4] [µg/mL] | solubility [7] [µg/mL] | IC50 [8] [nM] | selectivity ratio [9] | selectivity ratio [10] | Ratio EC50 [11] | EC50 [12] [nM] | EC50 [13] [nM] | EC50 [14] [nM] | Ratio EC50 [15] | selectivity ratio [16] | CC50 [17] [nM] | EC50 [18] [nM] | Ratio EC50 [19] | selectivity ratio [20] | EC50 [21] [nM] | selectivity ratio [22] | EC50 [23] [nM] | Ratio EC50 [24] | other results
Cc1cc(C#N)cc(C)c1Oc1nc(NC2CCN(Cc3ccc(S(N)(=O)=O)cc3)CC2)nc2ccsc12 | 1.24 (≈ 2.26 µM) | 0.05 (≈ 0.0911 µM) | 190 (≈ 346 µM) |  |  |  |  |  |  |  |  |  |  |  |  |  |  |  |  |  | solubility [1]: < 1 µg/mL; EC50 [2]: 1.16 nM; selectivity ratio [5]: 196; CC50 [6]: > 227 nM
Cc1cc(C#N)cc(C)c1Oc1nc(NC2CCN(Cc3ccc(S(N)(=O)=O)cc3)CC2)nc2c1COC2 | 8.42 (≈ 15.7 µM) | 10.3 (≈ 19.3 µM) | 174 (≈ 325 µM) | 109 | 725 | 1810 | 1 | 7.9 | 12.7 | 5.4 | 4.2 | 2270 | 27500 | 2.8 | 2.7 | 5090 | ≥ 8370 | 9220 | 38 | 1.9 | solubility [1]: 5.68 µg/mL (≈ 10.6 µM); EC50 [25]: 3 nM; selectivity ratio [26]: 3470; EC50 [27]: 15.2 nM; selectivity ratio [28]: 9520; Ratio EC50 [29]: 5.3; Ratio EC50 [30]: 1.1; selectivity ratio [31]: 8940; EC50 [32]: 2.9 nM
Cc1cc(C#N)cc(C)c1Oc1nc(NC2CCN(Cc3ccc(C(N)=O)cc3)CC2)nc2c1SCC2 |  |  |  | 66 | 3800 | 6590 | 1.1 | 15.3 | 36.5 | 8.4 | 7.9 | 4000 | 165000 | 4.8 | 3.3 | 17300 | > 165000 | 28900 | 43.6 | 1.8 | EC50 [25]: 15.2 nM; selectivity ratio [26]: 9520; EC50 [27]: 22.1 nM; selectivity ratio [28]: 34200; Ratio EC50 [29]: 4.8; Ratio EC50 [30]: 3.3; selectivity ratio [31]: 9580; EC50 [32]: 5 nM
Cc1cc(C#N)cc(C)c1Oc1nc(NC2CCN(Cc3ccc(S(C)(=O)=O)cc3)CC2)nc2c1COC2 | 23.6 (≈ 44.2 µM) | 1.37 (≈ 2.57 µM) | 164 (≈ 307 µM) | 77 | 752 | 3940 | 1 | 7.8 | 7.2 | 4.9 | 3.7 | 4350 | 31300 | 1.9 | 4 | 6320 | > 27000 | 15200 | 41.6 | 2.5 | solubility [1]: < 1 µg/mL; EC50 [25]: 3.4 nM; selectivity ratio [26]: 3990; EC50 [27]: 7.9 nM; selectivity ratio [28]: 15900; Ratio EC50 [29]: 4; Ratio EC50 [30]: 1.8; selectivity ratio [31]: 9050; EC50 [32]: 2 nM
Cc1cc(C#N)cc(C)c1Oc1nc(NC2CCN(Cc3ccc(S(N)(=O)=O)cc3)CC2)nc2c1SCC2 | 10 (≈ 18.2 µM) | 8.26 (≈ 15 µM) | 192 (≈ 349 µM) | 74 | 692 | 1640 | 1.3 | 12.8 | 13.7 | 8 | 2.9 | 1220 | 19900 | 4.3 | 2.7 | 2070 | 6550 | 2840 | 28.8 | 1.7 | solubility [1]: 2.54 µg/mL (≈ 4.61 µM); EC50 [25]: 5.8 nM; selectivity ratio [26]: 1300; EC50 [27]: 10.1 nM; selectivity ratio [28]: 4580; Ratio EC50 [29]: 2.2; Ratio EC50 [30]: 1.2; selectivity ratio [31]: 2880; EC50 [32]: 5.9 nM
Cc1cc(C#N)cc(C)c1Oc1nc(NC2CCN(Cc3ccncc3)CC2)nc2c1COC2 | 8.57 (≈ 18.8 µM) | 14.6 (≈ 32 µM) | 223 (≈ 488 µM) | 56 | 871 | 4770 | 0.5 | 6.2 | 10.5 | 4.9 | 4.4 | 3580 | 37600 | 2.3 | 2.6 | 7630 | 5120 | 31200 | 43.1 | 2.1 | EC50 [25]: 4.1 nM; selectivity ratio [26]: 6020; EC50 [27]: 7.8 nM; selectivity ratio [28]: 15900; Ratio EC50 [29]: 3.3; Ratio EC50 [30]: 1.8; selectivity ratio [31]: 9040; EC50 [32]: 1.2 nM
